Bioassay records as filed in PubChem BioAssay.
Only some compounds are listed: those with a hit (about 1.3% of all), similar ones and a draw of the others.
VLA-4 inh = inhibition in a human VLA-4 binding assay. VLA-4 expressing cells, ligand binding flow cytometry. inhibition, % (about 7 µM as worked out from the volumes in the protocol). 0.2% of 330,000 active; in the data active = inhibition above about 50%
proCasp7 act = counter-screen for procaspase-3 activators: activators of human procaspase-7; P55210; recombinant procaspase-7, Ac-DEVD-pNA absorbance 405 nm; D23A/D198A/D206A triple mutant, cannot self-cleave; scale: DMSO 0, 5 µM enzyme 100; activation, % at 8.5 µM; 0.093% of 330,000 active;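 active = percent activation above the screen-wide mean plus 3 SD, cut at about 25% in these data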
Target sequence (P55210 whole entry D23A/D198A/D206A): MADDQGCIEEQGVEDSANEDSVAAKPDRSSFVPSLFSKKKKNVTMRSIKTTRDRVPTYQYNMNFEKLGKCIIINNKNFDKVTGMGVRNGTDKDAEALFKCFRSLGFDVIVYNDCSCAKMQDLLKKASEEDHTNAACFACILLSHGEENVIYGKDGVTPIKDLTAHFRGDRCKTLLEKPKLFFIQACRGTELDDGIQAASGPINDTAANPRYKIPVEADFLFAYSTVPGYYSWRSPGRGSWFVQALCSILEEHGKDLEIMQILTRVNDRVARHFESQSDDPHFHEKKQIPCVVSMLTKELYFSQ
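Replicates: singlicate. Assay system: Procaspase-7 triple mutant (PC-7 D3A). Signal: 405 nm absorbance of p-nitroaniline. Times: 1 h preincubation, 2 h reaction. Buffer or medium: Zinc-free HEPES pH 7.4 with 300 mM NaCl, 0.01% Triton X-100. Also added: DEVD-pNA substrate. Benchmarks: DMSO wells as 0%, DMSO with 5 µM added PC-7 as 100%.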
Hep lipid drop = hepatic lipid droplet formation modulation. AID 1656. 0.4% of 240,000 active. inhibition, % at 6.5 µM. AML12 mouse hepatocytes, oleate lipid droplets, BODIPY imaging;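 active = lipid droplet intensity inhibited by at least 50%, with more than 500 cells counted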
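Test system: AML12 mouse liver cells; schedule: overnight exposure; technique: high-content imaging of BODIPY-stained droplets and DAPI nuclei; read-out: % inhibition of corrected integrated BODIPY droplet signal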
GRK2 inh = human GRK2 inhibition via aptamer displacement; P25098; bead flow cytometry, FAM-aptamer displacement from GRK2; inhibition of aptamer binding, % at 10 µM; 0.59% of 330,000 active; AID 488847;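 active = inhibition of aptamer binding above 40%, roughly 3 SD of noise, on plates passing a quality check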;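 also: median bead fluorescence of bound FAM aptamer so fluorescent compounds give negative values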
JMJD2C inh = human JMJD2C demethylase inhibition; Q9H3R0; GST-JMJD2C(1-420) H3K9me3 demethylation, DELFIA europium; inhibition, % at 2.35 µM; 0.069% of 330,000 active; AID 2099;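 active = more than half of a compound's replicate wells show inhibition beyond 50%, single wells judged on their own value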;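 also: signal counts dimethyl H3K9 product captured on neutravidin plate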
procasp3 activ = activates human procaspase-3. P42574. recombinant procaspase-3 D3A, Ac-DEVD-pNA absorbance 405 nm. activation, % at 8.5 µM. 0.11% of 330,000 active. AID 463141;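 active = activation above the mean of all tested compounds plus 3 SD, cut at about 21% in these data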
Target sequence (P42574 whole entry D9A/D28A/D175A): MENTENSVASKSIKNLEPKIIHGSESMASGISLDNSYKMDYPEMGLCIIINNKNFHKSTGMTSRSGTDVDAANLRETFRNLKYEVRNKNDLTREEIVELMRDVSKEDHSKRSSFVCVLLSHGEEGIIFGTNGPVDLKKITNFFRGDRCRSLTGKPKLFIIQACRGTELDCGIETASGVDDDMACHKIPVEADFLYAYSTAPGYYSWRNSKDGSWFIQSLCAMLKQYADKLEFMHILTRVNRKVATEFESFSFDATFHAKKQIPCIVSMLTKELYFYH
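Test system: Procaspase-3 D3A mutant; medium: Zinc-free HEPES/NaCl buffer with 0.01% Triton X-100 at pH 7.4; reagent: DEVD-pNA substrate; doses: one concentration, 8.5 µM nominal, 0.8% DMSO; times: 1 h preincubation plus 2 h reaction at 25 °C; signal: Epi-absorbance at 405 nm of released p-nitroaniline, 0 and 120 min; replicates: singlicate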
GRK2 CP1 = confirmation of human GRK2 inhibitors displacing RNA aptamer; shares compounds with GRK2 inh; bead-bound GRK2, FAM-aptamer displacement, flow cytometry; aptamer displacement, % at 10 µM; 4% of 2,000 active;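 active = aptamer displacement above 40%, near three times the noise of non-fluorescent compounds, on plates passing quality checks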;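 also: negative values mostly reflect intrinsic compound fluorescence rather than true enhancement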
Aptamer quench 1 = quenches fluorescent RNA aptamer, GRK2 hit artifact; Fluorescent RNA aptamer beads, quenching, flow cytometry; hits give high values; 110 tested, under 10 active; shares compounds with GRK2 inh; fluorescence change (kMESF span), kMESF (test concentration not listed);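 active = compounds whose bead fluorescence drops by more than 37 kMESF across the dose range, marking them as dye quenchers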
Aptamer quench SP = quenches fluorescent RNA aptamer, GRK2 hit artifact. shares compounds with GRK2 inh. Carboxyfluorescein RNA aptamer on beads, flow cytometry quenching; hits give low values. fluorescence response (% of DMSO), % at 10 µM. 2,000 tested, under 10 active;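 active = compounds that quench the bead-bound fluorescent RNA probe, cutting fluorescence to under half of the solvent control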;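 also: counterscreen run without GRK2 so only probe quenching by compound is measured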
GRK2 CP2 = confirmation of human GRK2 inhibitors binding RNA aptamer site. shares compounds with GRK2 inh. bead-bound GRK2, FAM-aptamer displacement, flow cytometry. 360 tested, under 10 active. inhibition of aptamer binding, % at 10 µM;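 active = inhibition of aptamer binding above 40%, about triple the noise seen with nonglowing compounds, on plates passing quality control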;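 also: negative values mostly come from compounds that fluoresce themselves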
Aptamer quench 2 = quenches fluorescent RNA aptamer, GRK2 hit artifact; 25 tested, under 10 active; change in fluorescence (kMESF span), kMESF (test concentration not listed); Streptavidin beads, FAM-RNA aptamer fluorescence quenching, flow cytometry; shares compounds with GRK2 inh;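 active = compounds quenching the bead-bound labeled aptamer, with fluorescence dropping by more than 37 kMESF over the dose range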
FAM quench CP2 = counter-screen for GRK2 binding hits: quenchers of fluorescent RNA aptamer; shares compounds with GRK2 inh; carboxyfluorescein RNA aptamer beads, flow cytometry quenching; hits give low values; fluorescence response vs DMSO, % at 10 µM; 360 tested, under 10 active;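 active = response vs DMSO under 50%, meaning signal dropped by over half, treated as fluorescence quencher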;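 also: labelled aptamer on streptavidin beads without GRK2 as a quench counter-screen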
FAM quench DR = counter-screen for GRK2 aptamer binding inhibitors: aptamer fluorescence quenching. shares compounds with GRK2 inh. Bead-bound FAM RNA aptamer fluorescence quenching, flow cytometry; hits give low values. fluorescence ratio to DMSO, % at 11.1 µM. 35 tested, under 10 active. AID 588496;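 active = compounds that dim the fluorescent label, raw bead signal shifting by over 33 units between lowest and highest dose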
Large screens that a line does not name were inactive (follow-up assays come after a bar, where shown).

Cc1[nH]n(-c2ccccc2)c(=O)c1C(C[N+](=O)[O-])c1ccc(Br)cc1 (stereo unspecified)	none
COCCn1c(SCC(=O)Nc2cccc(C)c2)nnc1C(C)C	GRK2 inh 41.0 (no result: Hep lipid drop) | GRK2 CP2 inactive | FAM quench CP2 inactive
COc1ccc(CCNCc2ccc(OCc3ccccc3)cc2)cc1	GRK2 inh 58.0 | GRK2 CP1 inactive | Aptamer quench SP inactive
Cc1ccc(SCc2c(C(=O)N/N=C/c3ccc4c(c3)OCO4)nnn2-c2nonc2N)cc1	GRK2 inh 51 | GRK2 CP1 inactive | Aptamer quench SP inactive
O=c1cc(N=Nc2ccc(Cl)cc2)[nH]c(=O)[nH]1	none
O=C(CC1SC(N2CCCCC2)=NC1=O)Nc1cccc(C(=O)NCc2ccc(F)cc2)c1 (stereo unspecified)	none (no result: VLA-4 inh, proCasp7 act, Hep lipid drop, GRK2 inh, JMJD2C inh, procasp3 activ) | GRK2 CP1 inactive | Aptamer quench 1 inactive | Aptamer quench SP inactive
COc1ccc([N+](=O)[O-])cc1NC(=O)CCS(=O)(=O)c1ccc(Br)cc1	GRK2 inh 54.0 | GRK2 CP1 inactive | Aptamer quench 1 inactive | Aptamer quench SP inactive | Aptamer quench 2 inactive | FAM quench DR inactive
O=C(CSc1nnc(CNC(=O)c2cccs2)o1)c1ccc(Cl)cc1	none
C[C@@H]1NC(=O)OC1c1ccco1 (stereo partly specified)	GRK2 inh 76.0 (no result: Hep lipid drop) | GRK2 CP1 inactive | Aptamer quench SP inactive
CCCCC(CCC(=O)Nc1ccn(-c2ccccc2)n1)C(=O)O (stereo unspecified)	none (no result: Hep lipid drop)
O=C(O)Cc1ccc(-n2cccc2)cc1	GRK2 inh 99 | GRK2 CP1 99 | Aptamer quench 1 inactive | Aptamer quench SP inactive | FAM quench DR inactive
CCOC(=O)C1CCN(C(=O)CC2(CC(=O)O)CCCC2)CC1	none
NS(=O)(=O)c1ccc2nc(-c3ccccc3)c(-c3ccccc3)nc2c1	none
COc1ccc(NC(=O)CN2C(=O)NC(C)(c3ccc4c(c3)OCCO4)C2=O)cc1S(N)(=O)=O (stereo unspecified)	none (no result: Hep lipid drop)
Cc1cccc(CN2CCN(Cc3ccc4nonc4c3)CC2CCO)n1 (stereo unspecified)	GRK2 inh 41.0 | GRK2 CP1 inactive | Aptamer quench SP inactive
COc1ccc(/C=C2\CCc3c2nc2ccccc2c3C(=O)O)cc1OC	none | GRK2 CP1 inactive | Aptamer quench SP inactive
CC(=O)c1cc2c(cc1NC(=O)C1CN(C(C)=O)c3ccccc3O1)OCO2 (stereo unspecified)	none (no result: Hep lipid drop) | GRK2 CP1 inactive | Aptamer quench SP inactive
O=S(=O)(c1ccc(SCc2cccc(Cl)c2)nc1)N1CCCC1	none (no result: Hep lipid drop)
Cc1cc(OC(C)C(=O)N2CCN(c3ccc(F)cc3)CC2)c2c(C)c(C)c(=O)oc2c1 (stereo unspecified)	none
COc1ccc(CNC(=O)C2COc3ccccc3O2)c(OC)c1 (stereo unspecified)	none (no result: Hep lipid drop) | GRK2 CP1 inactive | Aptamer quench SP inactive
CCN(CCCNC(=O)Cn1ncc2c([nH]c3ccc(C)cc32)c1=O)c1cccc(C)c1	none | GRK2 CP1 inactive | Aptamer quench SP inactive
c1ccc(CCc2ccncc2)cc1	GRK2 inh 66 | GRK2 CP1 inactive | Aptamer quench SP inactive
O=C(CSc1nc2ccc([N+](=O)[O-])cc2s1)NCC1CCCO1 (stereo unspecified)	GRK2 inh 90.0 (no result: Hep lipid drop) | GRK2 CP1 inactive | Aptamer quench SP inactive
CN(CC(=O)Nc1cccc(F)c1)C(=O)c1ccc(N2C(=O)c3ccccc3C2=O)cc1	none (no result: Hep lipid drop) | GRK2 CP1 inactive | Aptamer quench SP inactive
COc1ccc(S(=O)(=O)N(C)C)cc1NC(=O)COC(=O)C1CC1	none (no result: Hep lipid drop)
Cc1cc2cc(CNS(=O)(=O)c3ccccc3)ccc2n1C	GRK2 inh 54 (no result: Hep lipid drop) | GRK2 CP1 inactive | Aptamer quench SP inactive
COc1cccc(C2(O)CCN(C(=O)C(C)C)CC2)c1	GRK2 inh 55 | GRK2 CP1 inactive | Aptamer quench SP inactive
CC1CN(C(=O)c2ccccc2OCc2ccc(Cl)cc2Cl)CC(C)O1 (stereo unspecified)	none (no result: Hep lipid drop)
CC(C)Cn1c(CN(C)Cc2ccccc2)nc2c1c(=O)n(C)c(=O)n2C	GRK2 inh 76.0 | GRK2 CP1 inactive | Aptamer quench SP inactive
COc1cc2c(cc1OC)C(c1ccc(N(C)C)cc1)CC(=O)N2 (stereo unspecified)	none
CCCC(=O)Nc1nnc(SCC(=O)N2CCCCC2)s1	none
CCOc1ccc(OCCN2CCCCC2)cc1	none
COc1ccc(OCCCC(=O)Nc2ccc(S(=O)(=O)N3CCOCC3)cc2)cc1	none (no result: Hep lipid drop)
CCCNC(=S)N1CCC(C(=O)c2ccc(OC)cc2)CC1	none
COc1ccc(S(N)(=O)=O)cc1C(=O)OCC(=O)Nc1ncc(Cl)c(C)c1Cl	none (no result: Hep lipid drop)
CCCCCC(=O)Nc1cccc(C2=NOC3(C2)C[C@@H](C(N)=O)N(C(=O)c2ccc(OC)cc2)C3)c1 (stereo partly specified)	GRK2 inh 65.0 | GRK2 CP1 inactive | Aptamer quench 1 inactive | Aptamer quench SP inactive
